According to ChEMBL document CHEMBL4414562, “Discovery of the First in Vivo Active Inhibitors of the Soluble Epoxide Hydrolase Phosphatase Domain” (J Med Chem, 2019):
Calls of active or inactive are those of the source. The calls are words filed in the database; no cut-off is given here.

Columns and labels:
[1] = target: T1, Oxysterols receptor LXR-alpha (Homo sapiens) (UniProt Q13133); assay: Activation of Gal4-fused human LXRalpha LBD transfected in HEK293T cells at 10 uM after 12 to 14 hrs by luciferase reporter gene assay; assay type: cell-based
T1 sequence (whole entry): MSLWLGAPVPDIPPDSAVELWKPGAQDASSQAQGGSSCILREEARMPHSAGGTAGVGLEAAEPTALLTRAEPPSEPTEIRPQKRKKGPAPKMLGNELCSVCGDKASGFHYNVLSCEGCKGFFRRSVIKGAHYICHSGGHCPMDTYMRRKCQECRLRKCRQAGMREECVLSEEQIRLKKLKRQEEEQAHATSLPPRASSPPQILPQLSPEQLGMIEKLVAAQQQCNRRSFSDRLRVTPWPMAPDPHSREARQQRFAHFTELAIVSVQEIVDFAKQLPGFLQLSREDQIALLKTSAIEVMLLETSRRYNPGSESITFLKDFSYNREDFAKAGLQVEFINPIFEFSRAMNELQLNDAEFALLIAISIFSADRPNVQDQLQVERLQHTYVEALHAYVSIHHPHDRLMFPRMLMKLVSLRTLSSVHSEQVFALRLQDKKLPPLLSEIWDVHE
Outline: (§1)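 Gal4–human nuclear receptor LBD fusion (pFA-CMV-hNR-LBD) co-transfected with pFR-Luc and pRL-SV40 (Lipofectamine LTX) into HEK293T cells seeded the day before. 5 h post-transfection, compound added in Opti-MEM with 0.1% DMSO and incubated 12−14 h. Dual-Glo firefly/Renilla luciferase read. Activation expressed relative to reference agonist at 1 μM. Triplicates, ≥3 independent experiments.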

[2] = target: T2, Bifunctional epoxide hydrolase 2 (Rattus norvegicus, UniProt P80299); assay: Inhibition of hydrolase activity of full length rat soluble epoxide hydrolase pre-incubated for 30 mins before PHOME substrate addition by fluorescence based assay
T2 sequence (P80299 whole entry): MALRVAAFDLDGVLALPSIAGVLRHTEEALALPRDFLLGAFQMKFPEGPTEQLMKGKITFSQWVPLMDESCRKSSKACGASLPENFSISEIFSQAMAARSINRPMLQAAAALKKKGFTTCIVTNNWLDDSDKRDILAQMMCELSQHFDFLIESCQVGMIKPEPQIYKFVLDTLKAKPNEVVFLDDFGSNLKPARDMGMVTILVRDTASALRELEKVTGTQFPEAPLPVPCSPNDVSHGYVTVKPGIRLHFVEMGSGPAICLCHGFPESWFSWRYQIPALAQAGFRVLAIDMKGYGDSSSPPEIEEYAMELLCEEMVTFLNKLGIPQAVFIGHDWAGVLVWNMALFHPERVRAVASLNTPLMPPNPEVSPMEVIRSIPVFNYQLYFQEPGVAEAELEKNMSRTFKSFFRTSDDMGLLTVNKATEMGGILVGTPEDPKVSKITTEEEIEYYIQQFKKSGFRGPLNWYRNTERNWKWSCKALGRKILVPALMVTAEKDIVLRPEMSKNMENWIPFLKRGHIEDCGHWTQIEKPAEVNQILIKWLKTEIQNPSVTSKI
Outline: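 Hydrolase assay with 0.1 μM full-length enzyme in Bis-Tris pH 7 containing 0.1 mg/mL BSA and 0.01% Triton X-100. […] Reaction started with PHOME (50 μM final). 6-Methoxynaphthaldehyde fluorescence (ex 330/em 465 nm) read every minute for 45 min. Triplicates.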

[3] = target: T3, Peroxisome proliferator-activated receptor delta (Homo sapiens) (UniProt Q03181); assay: Activation of Gal4-fused human PPARbeta/delta LBD transfected in HEK293T cells at 10 uM after 12 to 14 hrs by luciferase reporter gene assay; assay type: cell-based; outline: as §1
T3 sequence (whole entry): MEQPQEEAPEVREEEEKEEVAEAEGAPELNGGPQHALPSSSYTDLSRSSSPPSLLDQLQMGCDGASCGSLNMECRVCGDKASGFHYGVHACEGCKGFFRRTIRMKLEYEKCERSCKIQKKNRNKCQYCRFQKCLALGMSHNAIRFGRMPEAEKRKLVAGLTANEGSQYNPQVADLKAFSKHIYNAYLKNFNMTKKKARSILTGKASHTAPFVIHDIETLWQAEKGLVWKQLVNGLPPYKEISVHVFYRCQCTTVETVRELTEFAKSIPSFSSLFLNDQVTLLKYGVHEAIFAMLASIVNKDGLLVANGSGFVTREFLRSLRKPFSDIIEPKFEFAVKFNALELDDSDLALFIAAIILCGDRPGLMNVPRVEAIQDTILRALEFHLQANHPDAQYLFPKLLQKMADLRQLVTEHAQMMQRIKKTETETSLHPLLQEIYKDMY

[4] = target: T4, Peroxisome proliferator-activated receptor gamma (Homo sapiens) (UniProt P37231); assay: Activation of Gal4-fused human PPARgamma LBD transfected in HEK293T cells at 10 uM after 12 to 14 hrs by luciferase reporter gene assay; assay type: cell-based; outline: as §1
T4 sequence (whole entry): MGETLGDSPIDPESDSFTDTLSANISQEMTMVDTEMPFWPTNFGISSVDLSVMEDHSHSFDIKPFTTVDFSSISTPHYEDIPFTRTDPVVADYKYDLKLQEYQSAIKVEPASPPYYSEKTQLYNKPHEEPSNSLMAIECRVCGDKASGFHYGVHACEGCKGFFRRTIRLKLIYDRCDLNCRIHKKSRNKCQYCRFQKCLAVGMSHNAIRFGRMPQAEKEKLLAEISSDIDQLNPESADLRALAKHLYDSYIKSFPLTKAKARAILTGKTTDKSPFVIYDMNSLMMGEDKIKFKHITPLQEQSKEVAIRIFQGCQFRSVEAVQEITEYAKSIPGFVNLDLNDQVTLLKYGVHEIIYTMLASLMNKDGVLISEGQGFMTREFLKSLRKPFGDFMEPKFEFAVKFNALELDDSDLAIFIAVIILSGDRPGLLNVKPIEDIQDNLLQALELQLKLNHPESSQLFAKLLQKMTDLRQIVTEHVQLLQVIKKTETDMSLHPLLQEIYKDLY

| Activity [1] | IC50 [2] [µM] | Activity [3] | Activity [4] | SMILES |
| --- | --- | --- | --- | --- |
| inactive | > 300 | inactive | inactive | O=C(O)CCc1nc(-c2ccccc2)c(-c2ccccc2)o1 [OXAPROZIN] |
| inactive | > 30 | inactive | 29% | O=C(O)CCCc1nc(-c2ccc(Cl)c(Cl)c2)c(-c2ccccc2)o1 |
